Test [1] has as its system Plasmodium berghei (ANKA). The test is described as follows: Antiplasmodial activity as survival against Plasmodium berghei ANKA infection in NMRI mice (Mus musculus) at 10 mg/kg intraperitoneal dose for 4 days.
In test [2] the test system is Ferriprotoporphyrin IX. The test is described as follows: Inhibition of ferriprotoporphyrin 9 biomineralization. The format is functional. In short, it runs like this:
(§1)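 β-Hematin formation: hemin chloride (0.5 mg/mL in DMSO) with 0.5 M sodium acetate pH 4.4 and drug dilutions, 37 °C for 18–24 h. Pellet washed with DMSO, dissolved in 0.1 N NaOH, A405 read. Percent inhibition relative to solvent control. IC₅₀ derived, or percent inhibition at 1 mg/mL (highest concentration) given when no IC₅₀.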

Test [3] relates to Plasmodium berghei (ANKA). The test is described as follows: Antiplasmodial activity against parasitemia in Plasmodium berghei ANKA infected NMRI mice (Mus musculus) at 10 mg/kg intraperitoneal dose after 4 days.
In test [4] the test system is Plasmodium berghei (ANKA). Nature of the test: Antiplasmodial activity as survival against Plasmodium berghei ANKA infection in NMRI mice (Mus musculus) assessed at 5 mg/kg intraperitoneal dose for 4 days.
The test system of test [5] is Plasmodium berghei (ANKA). Nature of the test: Antiplasmodial activity against parasitemia in Plasmodium berghei ANKA infected NMRI mice (Mus musculus) at 5 mg/kg intraperitoneal dose after 4 days.
Test [6] has as its system Trypanosoma brucei rhodesiense. Nature of the test: Antitrypanosomal activity against Trypanosoma brucei rhodesiense STIB900. The format is functional, organism-based. In short, it runs like this: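 Bloodstream forms (10⁴ per well) in MEM with 15% heat-inactivated horse serum, 25 mM HEPES, 2-mercaptoethanol, hypoxanthine. 3-fold serial dilutions from 90 to 0.123 µg/mL, in duplicate. Incubation 72 h at 37 °C, 5% CO₂. Resazurin then added for 2–4 h more. Fluorescence read at ex 536 / em 588 nm.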

Test [7] in a line: Binding affinity for DNA assessed as thermal melting temperature. In short, it runs like this:
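Thermal melting of poly(dA)·poly(dT): DNA at 40 µM base with compound at 12 µM (ratio 0.3) in MES 0.01 M / EDTA 0.001 M buffer, pH 6.25. A260 followed from 20 to 95 °C at 0.5 °C/min. Value is ΔTm.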

Test [8] relates to L6. The test is described as follows: Cytotoxicity against rat L6 cells. Type of test: cell-based.
In test [9] the test system is Plasmodium berghei (ANKA). The test is described as follows: Antiplasmodial activity against parasitemia in Plasmodium berghei ANKA infected NMRI mice (Mus musculus) at 20 mg/kg intraperitoneal dose after 4 days.
The test system of test [10] is Plasmodium falciparum. The test is described as follows: Antiplasmodial activity against Plasmodium falciparum K1 in [3H]hypoxanthine incorporation assay. Type of test: functional, organism-based. The settings on record: K1, 72 h. The gist of the method: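 K1 erythrocytic stages in RPMI 1640 without hypoxanthine with AlbuMax, human A⁺ red cells at 2.5% hematocrit, 0.3% parasitemia. Compounds taken from 10 mg/mL DMSO stock, tested as serial doubling dilutions at 37 °C in 4% CO₂/3% O₂/93% N₂. After 48 h, ³H-hypoxanthine (0.5 µCi) added for 24 h more; incorporation by scintillation counting. IC₅₀ from sigmoidal curves.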

Test [11] can be described thus: Selectivity index, ratio of IC50 for rat L6 cells to IC50 for Plasmodium falciparum K1. Type of test: functional. The gist of the method:
(§2)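 Ratio of the IC₅₀ on L-6 rat skeletal myoblasts to the parasite IC₅₀. Cytotoxicity measured in RPMI 1640 with L-glutamine and 10% FBS, serial dilutions 90 to 0.123 µg/mL, duplicate. After 72 h, Alamar blue (resazurin) added for 2 h. Fluorescence read at ex 536 / em 588 nm.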

Test [12] in a line: Selectivity index, ratio of IC50 for rat L6 cells to IC50 for Trypanosoma brucei rhodesiense STIB900. Type of test: functional. In short, it runs like this:
as §2

Test [13] has as its system Plasmodium berghei (ANKA). The test is described as follows: Antiplasmodial activity as survival against Plasmodium berghei ANKA infection in NMRI mice (Mus musculus) at 20 mg/kg intraperitoneal dose for 4 days.
For test [14], the system named is Plasmodium berghei. The test is described as follows: Antiplasmodial activity against parasitemia in Plasmodium berghei ANKA infected NMRI mice (Mus musculus) at 30 mg/kg intraperitoneal dose after 4 days.
Test [15] has as its system Plasmodium berghei. The test is described as follows: Antiplasmodial activity as survival against Plasmodium berghei ANKA infection in NMRI mice (Mus musculus) at 30 mg/kg intraperitoneal dose for 4 days.
The test system of test [16] is Ferriprotoporphyrin IX. The test is described as follows: Inhibition of ferriprotoporphyrin 9 biomineralization at 1 mg/ml. Type of test: functional. In short, it runs like this:
as §1

Test [17] concerns Plasmodium berghei. Nature of the test: Antiplasmodial activity as survival against Plasmodium berghei ANKA infection in NMRI mice (Mus musculus) at 50 mg/kg intraperitoneal dose for 4 days.
The test system of test [18] is Plasmodium berghei. Nature of the test: Antiplasmodial activity against Plasmodium berghei ANKA infected NMRI mice (Mus musculus) as reduced parasitemia at 50 mg/kg intraperitoneal dose after 4 days. Also noted: scale not given: the % may be the effect or the level left.

For the compound `CCN(CC)CCCC(C)Nc1ccnc2cc(Cl)ccc12` (stereo not drawn) [CHLOROQUINE], the Survival came to 20 days in test [1] and 9 days in [4]. Half-maximal inhibition in test [2] (IC50) was put at 17.9 µM. The Activity in test [3] and in test [5] was 99.6% in each case.
Consider `c1cc(NC2=NCCN2)ccc1Cc1ccc(NC2=NCCN2)cc1`, for which the IC50 in test [6] was 897 nM; in test [8], 63.6 µM; in test [10], 15.7 nM. For the same compound, the ΔTm in test [7] came to 18.8 °C. In [9], this compound had an Activity of 8.9%. The entries for the “Ratio IC50” value in test [11] and in test [12] were 4051 and 71, respectively. In [13], the Survival stood at 6.7 days.
With `c1cc(N2CCN(c3ccc(NC4=NCCN4)cc3)CC2)ccc1NC1=NCCN1`, the half-inhibitory concentration (IC50) in test [6] turned out to be 118 nM; in test [8], 104 µM; in test [10], 12.3 nM; in test [2], 128 µM. Also, the ΔTm in [7] was 38.8 °C. In test [9], the Activity came out at 0%. For the same compound, the “Ratio IC50” value in test [11] amounted to 8455; in test [12], 881. Also, the Survival in [13] is 7 days.
On to `c1cc(Oc2ccc(NC3=NCCN3)cc2)ccc1NC1=NCCN1`, for which the half-maximal inhibitory concentration (IC50) in [6] amounted to 467 nM; in [8], 41 µM; in test [10] it was 38 nM. The compound further yielded an Activity in test [14] of 44.1%. Besides, in test [7], the thermal shift (ΔTm) amounted to 27.1 °C. Also, in [15], the Survival was found to be 7 days. The “Ratio IC50” value is on record as 1079 in test [11] and 88 in test [12]. The compound also registered an inhibition in [16] of 0%.
On to `c1cc(Nc2ccc(NC3=NCCN3)cc2)ccc1NC1=NCCN1`, for which the IC50 in test [6] is 69 nM; in test [8], 212 µM; in test [10], 8.8 nM; in test [2] it was 429 µM. Also, the ΔTm in [7] came to 38.5 °C. In addition, the Activity in test [9] is listed as 65.51%. Moreover, the “Ratio IC50” value in test [11] is 24000; in test [12], 3072. The compound further showed a Survival in test [13] of 7 days.
As to `N=C(N)Nc1ccc(N2CCN(c3ccc(NC(=N)N)cc3)CC2)cc1`, the half-inhibitory concentration (IC50) was 270 nM in [6], 46.4 µM in [8] and 15.2 nM in test [10]. Also, the thermal shift (ΔTm) in test [7] was determined as 27.8 °C. For the same compound, the Activity in test [9] is 42.48%. Also, the “Ratio IC50” value in test [11] is recorded as 3053; in test [12], 172. Besides, the inhibition in test [16] stood at 0%. In [13], this compound gave a Survival of 7 days.
On to `c1cc(Sc2ccc(NC3=NCCN3)cc2)ccc1NC1=NCCN1`, for which the concentration for half-maximal inhibition (IC50) in test [6] was determined as 386 nM; in [8], 23.3 µM; in [10], 25 nM; in [2], 952 µM. In addition, in test [7], the shift in melting temperature (ΔTm) is 24.1 °C. Besides, the figures for the “Ratio IC50” value in test [11] and in test [12] were 932 and 60, respectively. Moreover, in [17], the Survival was 11.3 days. In test [18], this compound returned an Activity of 97.5%.

Broadly, the IC50 is the concentration needed to halve the response being measured. The term ΔTm denotes the change in melting temperature against a reference sample. By inhibition is commonly meant the drop in the measured response relative to a control, in per cent.

The values are drawn from ChEMBL document CHEMBL1141653, “New bis(2-aminoimidazoline) and bisguanidine DNA minor groove binders with potent in vivo antitrypanosomal and antiplasmodial activity” (J Med Chem, 2008).
